Data taken from the RNAGym collection of RNA variant scans (doi:10.1126/science.aae0568).
Fewer inactive variants are shown than the library holds.

B1: tRNA (parent)
chain: GUUCCGUUGGCGUAAUGGUAACGCGUCUCCCUCCUAAGGAGAAGACUGCGGGUUCGAGUCCCGUACGGAACG

Variants of: B1
Test: yeast fitness relative to wild type (ratio to wild type); higher = fitter; tRNA-Arg(CCU), competitive growth, 37 C, YPD
Outline: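 Start and end populations of a pooled competition were compared by 100-nucleotide paired-end sequencing of gene amplicons. The Saccharomyces cerevisiae strains carried tRNA-Arg(CCU) gene variants at the native genomic locus, synthesised with a 3% per-site mutation rate at 69 sites, and competed in YPD at 37°C for 24 hours in six parallel replicates. Darwinian fitness relative to wild type was based on the change in genotype frequencies. Genotypes required ≥ 100 starting reads, and estimates < 0.5 were set to 0.5.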

Point of comparison: U2C G12C, yeast fitness 0.831. Against it:
- U2A G12C A36C — lower, ≤ 0.5
- U2G A15G G17A U28A C29U A45C A69C — lower, ≤ 0.5
- U2A G17C — lower, 0.603
- U2A A20C C33G C46U A70G — lower, ≤ 0.5
- U2A U8C U47A G68C — lower, ≤ 0.5
- U2C U26C — higher, 0.947
- U2G C4U G52C — lower, 0.516
- U2A G9A A37C A42C G68A — lower, ≤ 0.5
- U2C U16A U32A A37U C62A — lower, ≤ 0.5
- U2A A20U C34U G51A — lower, ≤ 0.5
- U2C C30G C61U G68A — lower, ≤ 0.5
- U2C A15G G38C U64A G68A A69C — lower, ≤ 0.5
- U2A G12U G23A A36U G58C C60U — lower, ≤ 0.5
- U2C C5A C11A A40G — lower, ≤ 0.5
- U2A U32A A37U A43G — lower, ≤ 0.5
- U2A C31G C61G — lower, ≤ 0.5
- U2C U13C G41A C60G C61G C62U — lower, 0.596
- U2A C34A U47G C49G C60G — lower, ≤ 0.5
- U2A A40U A70U — lower, 0.696
- U2A C5A A40U — lower, 0.647
- U2A A20C C33G C46U — lower, ≤ 0.5
- U2C U7A A37G A42U G48C C55U C66G — lower, ≤ 0.5
- U2A C24G U28C A40U — lower, ≤ 0.5
- U2A C60U C62A — lower, ≤ 0.5
- U2C U3C — higher, 0.885
- U2C A65G — higher, 0.867
- U2C C27G G51A — lower, ≤ 0.5
- U2A G50C U59C C60A — higher, 0.877
- U2A U28C G41C C66A — lower, ≤ 0.5
- U2C G25A A37G A70C — lower, ≤ 0.5
- U2A C29A A45U G68C — lower, ≤ 0.5
- U2A G17C C24U C33U A36G U54C — lower, ≤ 0.5
- U2G C4U A20C C30G — lower, ≤ 0.5
- U2C A20G A42U — lower, 0.642
- U2C A21C G38A — lower, 0.594
- U2C U13A — lower, 0.805
- U2A U7G — higher, 0.847
- U2C C5G C33G C60A G67C — lower, ≤ 0.5
- U2G A21C C22U A70U — lower, ≤ 0.5
- U2C G12A A15G C29G C33G G41C C66U — lower, ≤ 0.5
- U2C C30U C31U — lower, 0.698
- U2G A20C G48C — lower, ≤ 0.5
- U2C C27U U28G C33G A36G — lower, 0.544
- U2A U28G G67A — lower, ≤ 0.5
- U2A U3A U16C C24U C62U — lower, 0.629
- U2A C34G U64C — lower, ≤ 0.5
- U2A G6C G38A — lower, 0.592
- U2A C5G A15G — lower, 0.575
- U2C G10C — lower, 0.724
- U2A U47G C49A C60U A65C — lower, ≤ 0.5
- U2A G6C A21G U32C U59G C66U A70C — lower, ≤ 0.5
- U2A G9A U13A C24A A42G C55U A70C — lower, ≤ 0.5
- U2C A40C G50A C66U — lower, ≤ 0.5
- U2A A14U A21G C46G A57U A69C — lower, ≤ 0.5
- U2A G50C G56A A57G — lower, ≤ 0.5
- U2C C30U C31A A40U C49A — lower, ≤ 0.5
- U2A A15U C22A A45G C46A U53C — lower, 0.589
- U2A C4A — higher, 0.914
- U2G C5U U32C C55U — lower, 0.581
- U2A C4G G41A C55A — lower, ≤ 0.5
- U2A C4A C5G A65G — lower, ≤ 0.5
- U2C U16G C30G G63C — lower, ≤ 0.5
- U2A C5A C55U — lower, ≤ 0.5
- U2C C33U — higher, 0.862
- U2A C34G C49A G50A — lower, 0.517
- U2A U3A C24G G52C — lower, ≤ 0.5
- U2G A42U U47A — lower, 0.738
- U2C U8C A20U U28A G67U — lower, ≤ 0.5
- U2C U35G G52A — lower, ≤ 0.5
- U2C G6A A20U C30U A36U C49A — lower, ≤ 0.5
- U2A A21C G39A G52C C62U — lower, ≤ 0.5
- U2A U16G C66U — lower, 0.806
- U2G C5U — higher, 0.877
- U2A C29A A42G U54A C60G G68A — lower, ≤ 0.5
- U2C U7A A65U — lower, 0.725
- U2A A20G G67A — lower, 0.584
- U2C U54A A70U — lower, 0.555
- U2C C5G C11G C29U A36U G50C U54G — lower, 0.628
- U2A G6C U16C C24U C46G C49A C61U — lower, ≤ 0.5
- U2A C11U — higher, 0.894
- U2A A37C G41C C66A — lower, ≤ 0.5
- U2A U8A G12A C30U — lower, ≤ 0.5
- U2C G12A G18C C33U A69C — lower, 0.565
- U2A U59A — higher, 0.917
- U2C U19C A37G C49A — lower, ≤ 0.5
- U2C C24G C29U A69C — lower, ≤ 0.5
- U2A C33G A36U G44A U59C — lower, 0.554
- U2A A37U A70C — lower, 0.688
- U2C C30G C49A — lower, ≤ 0.5
- U2A C5A G56C — lower, 0.56
- U2A C5A G56A — lower, 0.526
- U2G C5U A15U G17A U47G C49G C60G A70U — lower, ≤ 0.5
- U2C C27G U28A A43U A69U — lower, 0.541
- U2C U47A C49A — lower, ≤ 0.5
- U2A G44C C55A — lower, ≤ 0.5
- U2A A36G C49A C61U — lower, ≤ 0.5
- U2C A14C A43C — lower, ≤ 0.5
- U2C U8G C31G A42C C49U G56A C61G — lower, ≤ 0.5
- U2C C55U — lower, 0.792
- U2C C4G C22U C30A A65U — lower, ≤ 0.5
- U2A C30A G63C — lower, ≤ 0.5
- U2A A15C A57U C61U — lower, 0.504
- U2C C4U A21C U28C C31A U32C — lower, ≤ 0.5
- U2C G48A G52A — lower, 0.623
- U2C A15U — lower, 0.653
- U2C G23C U28C A43U C60A — lower, ≤ 0.5
- U2C C30U U54A — lower, ≤ 0.5
- U2A A20U A45C — lower, 0.728
- U2C G17A A69C — lower, 0.576
- U2A A14C A37C — lower, ≤ 0.5
- U2A U32A U64A A65U — lower, 0.581
- U2A C5A U64G A70C — lower, ≤ 0.5
- U2C C22G — higher, 0.878
- U2C C22U — higher, 0.842
- U2C C5G C46U — higher, 0.872
- U2A A21C C29U — lower, ≤ 0.5
- U2A C29U A37G — lower, ≤ 0.5
- U2A U8C U13C A42C — lower, ≤ 0.5
- U2C A40G — higher, 0.984
- U2A A21C C22A C29U C49G — lower, ≤ 0.5
- U2A A15C G58C U64C — lower, 0.53
- U2G C4U C61A C62U A65U A69C — lower, 0.519
- U2C C4A U28C U53C — lower, ≤ 0.5
- U2C U16C C22A C29A G51C — lower, ≤ 0.5
- U2C C66U A69U — lower, 0.603
- U2A C29A A43C — lower, ≤ 0.5
- U2C U13A U19C C55A A69C — lower, ≤ 0.5
- U2A C4A G12A C33U G39A U64A A70C — lower, ≤ 0.5
- U2A C4U G10C — lower, 0.522
- U2A C24G C31U C33G A42C A43U — lower, 0.651
- U2A U8G C22U U32C C33G G38A — lower, ≤ 0.5
- U2A U32A — lower, 0.72
- U2G C4U C61A A65U A69C — lower, ≤ 0.5
- U2C C24A U26A U47C C61U — lower, 0.628
- U2C G9C U13C A20C — lower, ≤ 0.5
- U2A C5U U8G A20G C34A — lower, ≤ 0.5
- U2A U16C C30A A65U — lower, ≤ 0.5
- U2C A57G — higher, 0.891
- U2A U13G C62G — lower, ≤ 0.5
- U2A C11G U19C C60U — lower, ≤ 0.5
- U2A C22U G56A — lower, 0.551
- U2A U32C U35C A36G — lower, ≤ 0.5
- U2C C46U A65U — higher, 1.06
- U2C C4U G10C A57C — lower, ≤ 0.5
- U2A C5A C27U G44A — lower, ≤ 0.5
- U2A C34G — lower, 0.604
- U2C U19C A37G C49A C66G — lower, ≤ 0.5
- U2C C5G C24U G38C G39A — lower, ≤ 0.5
- U2G A20U C29A G39A A45C — lower, 0.586
- U2G C4A C22U U28G A42U C61U — lower, ≤ 0.5
- U2A G9A A37C A42C C61G — lower, ≤ 0.5
- U2C C5A A40G — lower, 0.563
- U2A A21G — higher, 1.04
- U2A C24U C31G G44A — lower, ≤ 0.5
- U2C C5U C11G C34U A36G C55G A57U G67A — lower, ≤ 0.5
- U2G A40U C49A — lower, 0.547
- U2A A45C G58A C61U — lower, ≤ 0.5
- U2C C31G G56A U59A — lower, ≤ 0.5
- U2C G56A A65G — higher, 1.27
- U2A G6C A14C — lower, ≤ 0.5
- U2C C11A C31U C33U A42C C61U — lower, ≤ 0.5
- U2C A37U A40C — lower, 0.633
- U2A G17C C22G A40C — lower, ≤ 0.5
- U2C U8A G17C G38A C61A — lower, ≤ 0.5
- U2C U19G U28G — lower, ≤ 0.5
- U2A C11G G51A C60U — lower, ≤ 0.5
